Results from ChEMBL document CHEMBL1147135, “9-(2-C-Cyano-2-deoxy-beta-D-arabino-pentofuranosyl)guanine, a potential antitumor agent against B-lymphoma infected with Kaposi's sarcoma-associated herpesvirus” (J Med Chem, 2007).
Active and inactive are the calls of the source. No cut-off for these calls is given here.

Experiments:
[1] = tested on: Human gammaherpesvirus 8; assay: Cytotoxicity against Kaposi's sarcoma-associated herpesvirus infected BC3 cells after 120 hrs by MTT assay; format: functional, organism-based; conditions: Human gammaherpesvirus 8, BC-3, 120 h
Summary of the method: (§1)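 KSHV-positive PEL lines (BC2, BC3) and herpesvirus-negative B-lymphoma DG75 exposed to varying nucleoside concentrations for 120 h, then cell viability assay; OD 560 nm, untreated cells of each line set as 100%. Six replicate wells per experiment; IC50 as mean ± SD of three separate experiments.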

[2] = tested on: Human gammaherpesvirus 8; assay: Cytotoxicity against Kaposi's sarcoma-associated herpesvirus infected BC2 cells after 120 hrs by MTT assay; format: functional, organism-based; conditions: Human gammaherpesvirus 8, BC-2, 120 h; summary of the method: as §1
[3] = Cytotoxicity against DG75 cells after 120 hrs by MTT assay; format: cell-based; conditions: Homo sapiens, DG-75, 120 h; summary of the method: as §1
[4] = tested on: BC-3; assay: Inhibition of RNA synthesis in KSHV infected BC3 cells assessed as [3H]guanosine incorporation after 1 hr; format: functional, Homo sapiens
Summary of the method: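 BC3 cells (2.5 × 10⁵ cells/mL) cultured 24 h, then compound added for 1 h; before harvest, 30 min pulse label with [³H]thymidine for DNA or tritiated ribonucleoside for RNA (guanosine in text, uridine in legend); synthesis measured as radiolabel incorporation.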

[5] = tested on: Human gammaherpesvirus 8; assay: Cytotoxicity against Kaposi's sarcoma-associated herpesvirus infected BC3 cells in presence of 50 uM adenosine after 72 hrs; format: functional, organism-based; conditions: BC-3
Summary of the method: (§2)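 BC3 cells seeded at 10⁴ cells/mL, given graded compound concentrations plus one common nucleoside (final 50 µM) added simultaneously, in triplicate; 3 days (72 h) at 37 °C, humidified 5% CO₂; growth inhibition read by MTT assay.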

[6] = tested on: Human gammaherpesvirus 8; assay: Cytotoxicity against Kaposi's sarcoma-associated herpesvirus infected BC3 cells in presence of 50 uM thymidine after 72 hrs; format: functional, organism-based; conditions: BC-3; summary of the method: as §2

SMILES	IC50 [1] [µM]	IC50 [2] [µM]	IC50 [3] [µM]	Inhibition [4] [%]	Activity [5]	Activity [6]
Nc1nc2c(ncn2COC(CO)CO)c(=O)[nH]1 [GANCICLOVIR]	70	81	> 100	–	–	–
N#C[C@H]1[C@H](O)[C@@H](CO)O[C@H]1n1cnc2cnc(N)nc21	> 15	> 15	> 15	–	–	–
O=c1[nH]c(=O)n([C@H]2C[C@H](O)[C@@H](CO)O2)cc1/C=C/Br [BRIVUDINE]	> 15	> 15	> 15	–	–	–
N#C[C@H]1[C@H](O)[C@@H](CO)O[C@H]1n1cnc2c(N)ncnc21	> 15	> 15	> 15	–	–	–
N#C[C@H]1[C@H](O)[C@@H](CO)O[C@H]1n1cnc2c(Cl)nc(N)nc21	1.48	1.73	> 15	–	–	–
N#C[C@@H]1[C@H](O)[C@@H](CO)O[C@H]1n1cnc2c(=O)[nH]c(N)nc21	1.73	2.61	> 15	–	–	–
N#C[C@H]1[C@H](O)[C@@H](CO)O[C@H]1n1ccc(N)nc1=O [TAS-109]	0.23	0.13	0.21	–	–	–
Nc1nc2c(ncn2COCCO)c(=O)[nH]1 [ACYCLOVIR]	> 100	> 100	> 100	–	–	–
COc1nc(N)nc2c1ncn2[C@@H]1O[C@H](CO)[C@@H](O)[C@@H]1C#N	0.79	1.51	> 15	–	–	–
N#C[C@H]1[C@H](O)[C@@H](CO)O[C@H]1n1cnc2c(N)nc(N)nc21	0.47	1.56	> 15	–	–	–
N#C[C@H]1[C@H](O)[C@@H](CO)O[C@H]1n1cnc2c(O)nc(N)nc21	1.14	7.61	> 15	80	inactive	inactive
